From ChEMBL document CHEMBL4513216, “Probing the Open Global Health Chemical Diversity Library for Multistage-Active Starting Points for Next-Generation Antimalarials” (ACS Infect Dis, 2020)

Assay: Toxicity liver stage against HepG2, at 10uM
Type: cell-based
Design: test concentration 10 uM, cell line HepG2-A16-CD81EGFP
Conditions: human, HepG2-A16-CD81EGFP cells; read-out: INHIBITION
Method in brief: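 Uninfected HepG2-A16-CD81EGFP cells, 3 × 10^3 per well, 1536-well, plated on prespotted compound at 10 μM final, parasite-free screening media added to match infected plates; puromycin 10 μM positive, DMSO 0.5% negative; run in parallel with 48 h PbLuc assay at 37 °C, 5% CO2; viability by CellTiter-Glo luminescence, normalized to controls.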

## CC1(C(=O)N2CCOCC2)CN(CC2CCOCC2)CCO1 (stereo unspecified)
  cytotoxicity at 10 µM: 4.14%

## COc1ccccc1CC(C)CC(=O)NC(C)C (stereo unspecified)
  cytotoxicity at 10 µM: 6.16%

## COCc1cc(N2CCN(Cc3ccncc3)CC2)n2nccc2n1
  cytotoxicity at 10 µM: -6.32%

## Cc1nc2cc(C(=O)N(CCN(C)C)CCN(C)C)ccc2n1C
  cytotoxicity at 10 µM: -9.01%

## CC(C)Oc1cccc(CNC(=O)N2CCC(N3CC=CC3)C2)c1 (stereo unspecified)
  cytotoxicity at 10 µM: 0.477%

## O=C(CCc1ccco1)N1CCc2[nH]nc(COc3ccccc3)c2C1
  cytotoxicity at 10 µM: 0.86%

## Cn1cccc1C(=O)N1CCCCC12CC(=O)N(c1cccnc1)C2 (stereo unspecified)
  cytotoxicity at 10 µM: -1.91%

## COc1ccc(-c2cc3nc([C@H](C)NC(=O)C4CC4)nn3cn2)cc1
  cytotoxicity at 10 µM: -27%

## CC(NCC(F)(F)F)c1ccc(S(C)(=O)=O)c(F)c1 (stereo unspecified)
  cytotoxicity at 10 µM: 1.79%

## C1CC(c2nnc(CN3CCCC3c3noc(C4CC4)n3)o2)C1 (stereo unspecified)
  cytotoxicity at 10 µM: -7.77%

## CC(=O)Nc1nc(C(=O)NCc2ccc(OC(C)C)nc2)cs1
  cytotoxicity at 10 µM: -2.45%

## CCOc1nnc(CNC2CCCN(c3ccc(C)nn3)C2)s1 (stereo unspecified)
  cytotoxicity at 10 µM: -9.31%

## CC(=O)NCC(=O)N1Cc2cc(C#N)ccc2C1c1cnco1 (stereo unspecified)
  cytotoxicity at 10 µM: 1.06%

## CCC1CCCCN1S(=O)(=O)c1c(N)noc1C (stereo unspecified)
  cytotoxicity at 10 µM: 9.5%

## CC(C)c1ccc(/C=C/CC(=O)NC2CCS(=O)(=O)CC2)cc1
  cytotoxicity at 10 µM: 5.5%

## CC(C)(C)C(=O)NCCC(=O)NCCc1ccn(-c2ccccc2)n1
  cytotoxicity at 10 µM: -8.89%

## C=Cn1ncc(CN2C[C@@H]3CCCN3C[C@H]2Cc2ccccc2)c1C
  cytotoxicity at 10 µM: -18.5%

## O=S(=O)(C1CC1)N1CCc2ncnc(-c3ccsc3)c2CC1
  cytotoxicity at 10 µM: 4.8%

## Nc1ncc(C(=O)N2CCCC(N)CC2)c(-c2ccccc2)n1 (stereo unspecified)
  cytotoxicity at 10 µM: -132%

## CC1CCN(C(=O)c2ccc(N(C)Cc3cnn(C)c3)nc2)CC1
  cytotoxicity at 10 µM: -13.8%

## CCN1CCCC(c2nc(O)c3cc(C)ccc3n2)C1 (stereo unspecified)
  cytotoxicity at 10 µM: 8.02%

## CC(C)(C)c1ncc2c(n1)CN(C(=O)c1ccncc1)C2
  cytotoxicity at 10 µM: -12.5%

## Cn1ccnc1CN1CCC2(CC1)CC(Oc1cccnc1)C2
  cytotoxicity at 10 µM: -20.7%

## CC(=O)c1ccn(CC(=O)Nc2nn(CC3CC3)c3ccccc23)n1
  cytotoxicity at 10 µM: 9.34%

## COc1ccc2[nH]cc(C(=O)CNc3nccs3)c2c1
  cytotoxicity at 10 µM: 4.32%

## COc1ccnc(CN2CCC=C(C(C)NC(C)=O)C2)c1OC (stereo unspecified)
  cytotoxicity at 10 µM: -8.81%

## CCN1CCN(C(=O)c2cc(NC(=O)c3ccccc3)n(C)n2)CC1
  cytotoxicity at 10 µM: 8.91%

## CCCN(Cc1ccc(C(=O)NCC2COCCO2)c(=O)[nH]1)C1CC1 (stereo unspecified)
  cytotoxicity at 10 µM: -15.3%

## CCOCC(O)CN1CCN(C(=O)C2CCCCC2)CC1 (stereo unspecified)
  cytotoxicity at 10 µM: -21.5%

## COC(=O)C1CCN(C(=O)CN2CCN(c3cccc(C)c3)CC2)CC1
  cytotoxicity at 10 µM: -17.5%

## CCOc1ncccc1CNS(=O)(=O)N1CCOCC1
  cytotoxicity at 10 µM: -10.2%

## CC(=O)Cn1nc(-c2ccccc2F)ccc1=O
  cytotoxicity at 10 µM: 0.477%

## Cn1cc(Cl)c(CN2CCn3nc(C(=O)Nc4ccccc4)cc3C2)n1
  cytotoxicity at 10 µM: -2.8%

## COc1ccccc1CCNS(=O)(=O)N1CCOCC1
  cytotoxicity at 10 µM: 2.52%

## CCC[C@@H]1CN(c2ncnc3ccsc23)C[C@H]1NS(C)(=O)=O
  cytotoxicity at 10 µM: 3.73%

## COc1cc2cc(C(=O)NCC(=O)O)n(C)c2c(OC)c1OC
  cytotoxicity at 10 µM: -77.3%

## Cc1nccnc1N1Cc2cnc(CC(C)C)nc2C1
  cytotoxicity at 10 µM: 1.81%

## Cn1c(Cn2cccn2)nnc1C1CCN(Cc2cccnc2)CC1
  cytotoxicity at 10 µM: 6.01%

## CCCN(c1ccccc1C(=O)O)S(=O)(=O)c1ccc2ccccc2c1
  cytotoxicity at 10 µM: -2.32%

## CCc1ccsc1C(=O)N1CCCN(Cc2nccn2CC)CC1
  cytotoxicity at 10 µM: 1.84%

## Cc1cc(NC(C)c2n[nH]c(C)n2)n2nc(C)c(C)c2n1 (stereo unspecified)
  cytotoxicity at 10 µM: -11.4%

## Cc1cc(C)n(-c2ccc(CNCc3ccc(F)cc3F)cn2)n1
  cytotoxicity at 10 µM: -12.2%

## CCCc1nc(CN(CCO)Cc2cc(Br)ccc2F)no1
  cytotoxicity at 10 µM: -5.1%

## O=C(CN1CCOC(Cn2cccn2)C1)NC1CCN(C2CC2)CC1 (stereo unspecified)
  cytotoxicity at 10 µM: 1.1%

## O=C1CCC2(CCCN(c3ncc(Cl)cc3F)C2)CN1CC1CC1 (stereo unspecified)
  cytotoxicity at 10 µM: 5.98%

## O=C(NC[C@H]1OC[C@@H](NC(=O)c2ccccc2)[C@@H]1O)c1ccncc1
  cytotoxicity at 10 µM: 2.55%

## CCN1CCCC1CNCc1cc2cc(OC)c(OC)cc2[nH]c1=O (stereo unspecified)
  cytotoxicity at 10 µM: 2.63%

## Cc1cnn(CC2CCCN2C(=O)c2cnc(-c3ccco3)s2)c1 (stereo unspecified)
  cytotoxicity at 10 µM: -7.43%

## CCC(=O)N1CCC(c2ncc3c(n2)CCNC3)CC1
  cytotoxicity at 10 µM: -22.5%

## CNS(=O)(=O)c1ccc(F)c(C(=O)NCc2ccnc(OC)c2)c1
  cytotoxicity at 10 µM: -9.8%

## COc1cc(F)cc(CNC(=O)Nc2ccn(CC(F)F)n2)c1
  cytotoxicity at 10 µM: -2.21%

## CCC(C)(C)NC(=O)Cn1nnc(CN(C)C(=O)c2ccccc2)n1
  cytotoxicity at 10 µM: 9.74%

## COCC(=O)N1CCC2(CC1)NC(=O)[C@H]1CN(C(=O)N(C)C)C[C@H]12
  cytotoxicity at 10 µM: 7%

## O=C(Nc1ccccc1)[C@H]1C[C@H]2CN(S(=O)(=O)c3ccccc3)C[C@@H]1O2
  cytotoxicity at 10 µM: 5.8%

## CN(CCCOc1ccccc1)S(=O)(=O)c1cnn(C)c1
  cytotoxicity at 10 µM: -6.7%

## Cc1cc(C)cc(OCCNC(=O)C(C)Sc2nncn2C)c1 (stereo unspecified)
  cytotoxicity at 10 µM: -46.3%

## CCC(=O)c1ccc(OCC(=O)N(C)C(C)c2ccon2)cc1 (stereo unspecified)
  cytotoxicity at 10 µM: 1.71%

## Cc1oc(C)c(C(=O)NCc2ccccc2CN(C)C)c1C
  cytotoxicity at 10 µM: -16.9%

## CS(=O)(=O)NCc1cc2n(n1)CCCN(Cc1cc3ccccc3o1)C2
  cytotoxicity at 10 µM: 0.403%

## Cc1nc(CN2CCN(C)C(=O)C23CCN(C(C)C)CC3)cs1
  cytotoxicity at 10 µM: 2.33%

## CN(CCO)Cc1nnc(C2CCN(C3CCCCC3)CC2)n1C
  cytotoxicity at 10 µM: 20.7%

## Cc1nc(C)n(CC2CCCCN2CC(=O)Nc2cccnc2)n1 (stereo unspecified)
  cytotoxicity at 10 µM: -12.4%

## Cc1occc1C(=O)N1CCCN(Cc2nccn2C)CC1
  cytotoxicity at 10 µM: -1.56%

## CN(C)c1ncc(C(=O)N2C[C@H]3CC(Oc4ccccc4)C[C@H]3C2)cn1 (stereo partly specified)
  cytotoxicity at 10 µM: 2.54%

## Cc1cccc(C(=O)N2CCC(c3n[nH]c(C4CC4)n3)CC2)c1
  cytotoxicity at 10 µM: -15.3%

## Fc1ccc(-c2ccc(CNC3CCc4ncnn4C3)o2)cc1 (stereo unspecified)
  cytotoxicity at 10 µM: -7.62%

## COc1cc(C)nc(N2CCN(C(=O)c3cc(C)no3)CC2)n1
  cytotoxicity at 10 µM: -30.4%

## O=C(c1c[nH]nn1)N1CCCC1C1CCCCC1 (stereo unspecified)
  cytotoxicity at 10 µM: 3.81%

## CCS(=O)(=O)CC(C)N(C)C(=O)COc1ccccc1C#N (stereo unspecified)
  cytotoxicity at 10 µM: -3.51%

## Cn1ccc(C2CCCCN2C(=O)c2cccc(Cn3cccn3)c2)n1 (stereo unspecified)
  cytotoxicity at 10 µM: 8.04%

## CCC(=O)N1Cc2nccn2CC(CN(C)Cc2cccnc2)C1 (stereo unspecified)
  cytotoxicity at 10 µM: 3.55%

## CN(Cc1ccsc1)Cc1ccc(C2CCCCO2)o1 (stereo unspecified)
  cytotoxicity at 10 µM: -2.11%

## OC[C@@H]1CCCN1c1ccc(-c2nc(COc3ccccc3)no2)cn1
  cytotoxicity at 10 µM: -8.42%

## CC(=O)c1ccc(C(=O)NCCCOC(C)c2ccccc2)s1 (stereo unspecified)
  cytotoxicity at 10 µM: -14.1%

## CC(C)NC(=O)N1CC[C@H]2[C@H]1CCN2c1ncccn1
  cytotoxicity at 10 µM: -0.155%

## CS(=O)(=O)N1CCC(C(=O)N2CCN(Cc3cccc(Cl)c3)CC2)CC1
  cytotoxicity at 10 µM: 8.99%

## NC(=O)CS(=O)(=O)Cc1cc(Cl)c2c(c1)OCCCO2
  cytotoxicity at 10 µM: -0.463%

## Cc1ccc(N2C[C@@H]3CN(Cc4ccoc4)CCO[C@@H]3C2)nn1
  cytotoxicity at 10 µM: -12.8%

## COc1ccc2nc(O)c(CN(C)Cc3ncc[nH]3)cc2c1
  cytotoxicity at 10 µM: 0.55%

## Cc1cccc(N2CC[C@@H]3[C@@H](CO[C@H]3CNS(C)(=O)=O)C2)n1
  cytotoxicity at 10 µM: 3.62%

## CCc1cc(N2CCC(NCCSc3nnnn3C)CC2)nc(C)n1
  cytotoxicity at 10 µM: -15.2%

## CCc1cc(CN2CCC(CCC(=O)Nc3ccccc3Cl)CC2)on1
  cytotoxicity at 10 µM: 5.27%

## CC1CN(S(=O)(=O)c2ccc(F)cc2)c2cccnc2O1 (stereo unspecified)
  cytotoxicity at 10 µM: -0.781%

## Cc1nnc(CN(C)Cc2ccc(C(=O)Nc3sccc3C#N)cc2)o1
  cytotoxicity at 10 µM: -6.88%

## O=C(NCCN1CCOCC1)c1ccc(OCc2ccccc2)nc1
  cytotoxicity at 10 µM: -5.97%

## Cc1c(C(=O)NCCC2CN(C)CCO2)n(C)c2c(C)cccc12 (stereo unspecified)
  cytotoxicity at 10 µM: -3.83%

## Cc1cnn(CC2CN(Cc3cccc(OC(C)C)c3)CCO2)c1 (stereo unspecified)
  cytotoxicity at 10 µM: -4.83%

## O=C1NCCCC12CCN(Cc1ccc(SC3CCCCC3)o1)C2 (stereo unspecified)
  cytotoxicity at 10 µM: -3.33%

## CCN1CCCn2c(nc(CNC(=O)c3cnoc3C)cc2=O)C1
  cytotoxicity at 10 µM: 6.13%

## CCN1C(=O)C2(CCCCC2)NC12CCSCC2
  cytotoxicity at 10 µM: -149%

## CCn1nc(C)c2nnn(CC(=O)Nc3ccccc3)c(=O)c21
  cytotoxicity at 10 µM: 9.02%

## CN1CCOC2(CCCN(C(=O)C3CCCCC3)C2)C1 (stereo unspecified)
  cytotoxicity at 10 µM: -6.66%

## Cc1nnc(N2CC[C@@]3(O)CCNC[C@H]3C2)c2ccccc12
  cytotoxicity at 10 µM: 2.61%

## Cc1ccccc1[C@@H]1CN(Cc2nc3ncccn3n2)C[C@H]1C(=O)O
  cytotoxicity at 10 µM: -6.55%

## COC1CCN(CCNC(=O)C2CCCCC2)CC1
  cytotoxicity at 10 µM: 0.545%

## COc1ccc(C2CC(=O)Nc3c2cnn3C)cc1 (stereo unspecified)
  cytotoxicity at 10 µM: 22%

## CN1CCCC2(CCN(Cc3cncn3C3CCCCC3)C2)C1=O (stereo unspecified)
  cytotoxicity at 10 µM: -5.96%

## CNc1ncc(CN(C)CCN2CCCCC2)cn1
  cytotoxicity at 10 µM: 17.7%

## CCOC(=O)c1sc(NC(=O)CN(C)S(C)(=O)=O)c(C#N)c1C
  cytotoxicity at 10 µM: 16.6%

## COC(=O)C(C)Sc1nnnn1C1CCOCC1 (stereo unspecified)
  cytotoxicity at 10 µM: -10.5%

## Cc1nnc(N2CCCC3(CN(Cc4ccc(C)s4)CCO3)C2)o1 (stereo unspecified)
  cytotoxicity at 10 µM: -14.6%

## CCC1CN(CC(=O)Nc2sccc2C#N)CCO1 (stereo unspecified)
  cytotoxicity at 10 µM: -9.29%

## Cc1nc(C)n(C2CCCN(C(=O)c3ncoc3C(C)C)C2)n1 (stereo unspecified)
  cytotoxicity at 10 µM: -17%

## CC(C)N1CCC(CC(=O)N(C)C(C)c2cncs2)CC1 (stereo unspecified)
  cytotoxicity at 10 µM: 3.65%

## Cc1nc(N)sc1C(=O)N1CCCC(COc2ccc(F)cc2)C1 (stereo unspecified)
  cytotoxicity at 10 µM: -143%

## CCc1ncc(C(=O)N2CCn3c(CC)nnc3C2)s1
  cytotoxicity at 10 µM: 1.03%

## CN1CC=C(CCN(C)C(=O)CCc2ccccc2)CC1
  cytotoxicity at 10 µM: -5.84%

## COCC(=O)N1CCCn2c(CN3CCOCC3)nnc2C1
  cytotoxicity at 10 µM: -131%

## COC1CCCOC12CCN(C(=O)NCc1ccco1)CC2 (stereo unspecified)
  cytotoxicity at 10 µM: -15.3%

## CC(C)CC(NC(=O)c1ccco1)c1nnc2ccccn12 (stereo unspecified)
  cytotoxicity at 10 µM: -6.21%

## O=C(Nc1ccnc2ccnn12)c1ccc(NC2CC2)nc1
  cytotoxicity at 10 µM: 5.14%
